Measured values from ChEMBL document CHEMBL1138302, “Diaryl dihydropyrazole-3-carboxamides with significant in vivo antiobesity activity related to CB1 receptor antagonism: synthesis, biological evaluation, and molecular modeling in the homology model” (J Med Chem, 2007).
One block for each molecule: values may come before it. Activity calls are given as the source filed them.

What was measured:
[1] = system: Rattus norvegicus; assay: Inhibition of sucrose intake in Zucker fa/fa rat at 10 mg/kg, po after 4 hrs; format: functional; details: for inhibition in vivo at 10 mg/kg: Rattus norvegicus, Zucker, po, 4 h
Summary of the method: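 Female Zucker fa/fa rats (10-12 weeks, 300-350 g) trained six consecutive days on 5% sucrose with food and water withdrawn; day 7 randomized (n=6), dosed orally 10 mg/kg in 0.5% carboxymethylcellulose (2 mL/kg), exposed to sucrose 1 h later for 4 h. Consumption measured; % inhibition vs vehicle control; one-way ANOVA with Dunnett's test.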

[2] = target: Cannabinoid receptor 2 (Homo sapiens, UniProt P34972); assay: Displacement of [3H]WIN-552122 from human recombinant CB2 receptor expressed in CHOK1 cells; format: cell-based, CHO-K1
Sequence of Cannabinoid receptor 2 (P34972 whole entry): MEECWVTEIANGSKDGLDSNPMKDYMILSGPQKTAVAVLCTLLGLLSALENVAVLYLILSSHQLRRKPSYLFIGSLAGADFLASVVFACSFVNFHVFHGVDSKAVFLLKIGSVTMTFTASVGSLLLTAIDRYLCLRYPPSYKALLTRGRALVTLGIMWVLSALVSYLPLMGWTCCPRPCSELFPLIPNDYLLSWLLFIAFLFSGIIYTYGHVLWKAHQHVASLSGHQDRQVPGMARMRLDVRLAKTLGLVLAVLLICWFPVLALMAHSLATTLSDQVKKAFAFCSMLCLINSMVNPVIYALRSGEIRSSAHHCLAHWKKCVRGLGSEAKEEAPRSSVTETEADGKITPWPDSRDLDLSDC

[3] = target: Cannabinoid receptor 1 (Homo sapiens, UniProt P21554); assay: biochemical; format: cell-based, HEK293
Sequence of Cannabinoid receptor 1 (P21554 whole entry): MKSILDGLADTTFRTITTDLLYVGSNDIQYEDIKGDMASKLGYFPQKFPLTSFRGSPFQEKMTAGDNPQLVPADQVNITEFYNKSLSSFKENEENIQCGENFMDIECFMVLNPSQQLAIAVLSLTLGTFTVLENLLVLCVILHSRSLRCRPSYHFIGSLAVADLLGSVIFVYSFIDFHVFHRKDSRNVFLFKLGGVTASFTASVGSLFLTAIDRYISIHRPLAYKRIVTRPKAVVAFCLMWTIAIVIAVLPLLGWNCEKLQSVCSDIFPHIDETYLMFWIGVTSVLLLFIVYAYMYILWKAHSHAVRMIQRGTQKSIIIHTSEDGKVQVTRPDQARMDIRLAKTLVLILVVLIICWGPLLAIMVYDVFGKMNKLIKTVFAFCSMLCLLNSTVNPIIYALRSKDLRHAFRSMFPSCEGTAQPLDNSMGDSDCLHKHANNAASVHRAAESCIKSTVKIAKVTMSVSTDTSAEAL

[4] = system: Rattus norvegicus; assay: Reduction in serum triglyceride level in Zucker fa/fa rat at 10 mg/kg, po after 60 days; format: functional, organism-based; design: dose 10 mg/kg
Summary of the method: (§1)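 Individually housed female obese Zucker fa/fa rats, groups of six, dosed orally daily 1 h before dark phase for 60 days; body weight recorded daily. Day 61 morning retro-orbital blood drawn and serum triglyceride measured by colorimetric kit. One-way ANOVA with Dunnett's test versus control.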

[5] = system: Rattus norvegicus; assay: Inhibition of body weight gain in Zucker fa/fa rat at 10 mg/kg, po; format: functional, organism-based; design: dose 10 mg/kg; summary of the method: as §1
[6] = system: Mus musculus; assay: Effect on locomotor activity in Swiss albino mouse tetrad model assessed as number of squares crossed in 5 mins at 1 mg/kg po after 35 mins in presence of 1 mg/kg cannabinoid agonist WIN-55212-2 relative to control; format: functional
Summary of the method: (§2)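 Female Swiss albino mice (10-12 weeks, 25-30 g), n=6, dosed orally in 0.5% carboxymethylcellulose (10 mL/kg); 1 h later WIN-55212-2 1 mg/kg iv in 0.01% Tween 80/5% DMSO saline. From 30 min on: rectal temperature before and after treatment; hot plate 55 °C, %MPE, 30 s cutoff; ring-test immobility over 5 min; open-field squares crossed in 5 min at 35 min. Compared with WIN-treated controls.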

[7] = system: Mus musculus; assay: Effect on catalepsy in Swiss albino mouse tetrad model assessed as immobility for 5 mins at 1 mg/kg po after 30 mins by ring test in presence of 1 mg/kg cannabinoid agonist WIN-55212-2 relative to control; format: functional; summary of the method: as §2
[8] = Drug concentration in fasted Zucker fa/fa rat white adipose tissue at 30 mg/kg, po after 3 hrs; format: ADME, organism-based; design: dose 30 mg/kg, route oral; details: read-out: Drug uptake
Summary of the method: (§3)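 Female obese Zucker fa/fa rats (n=6), fasted, single oral 30 mg/kg in 0.5% carboxymethylcellulose; blood, brain and white adipose tissue taken at 3 h. Tissues saline-washed and homogenized in Tris buffer pH 7.4; plasma and homogenates liquid-liquid extracted and assayed by LC-MS (cyano column, ammonium acetate/TFA–acetonitrile 30:70). Values mean ± SEM.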

[9] = Tmax in fasted Zucker fa/fa rat at 30 mg/kg, po; format: ADME, organism-based; design: dose 30 mg/kg, route oral; details: in vivo
Summary of the method: (§4)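 Overnight-fasted female obese Zucker fa/fa rats (n=6), single 30 mg/kg oral dose as suspension in 0.5% carboxymethylcellulose sodium in water. Retro-orbital serial bleeds at 10, 20, 40 min and 1, 2, 4, 6, 8, 24, 48 h; plasma extracted liquid-liquid and quantified by LC-MS against spiked-matrix calibration with internal standard. Noncompartmental parameters computed.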

[10] = system: Mus musculus; assay: Effect on locomotor activity in Swiss albino mouse tetrad model assessed as number of squares crossed in 5 mins at 30 mg/kg po after 35 mins in presence of 1 mg/kg cannabinoid agonist WIN-55212-2 relative to control; format: functional; summary of the method: as §2
[11] = system: Mus musculus; assay: Effect on change in body temperature in Swiss albino mouse tetrad model at 30 mg/kg po in presence of 1 mg/kg cannabinoid agonist WIN-55212-2 relative to control; format: functional; summary of the method: as §2
[12] = system: Mus musculus; assay: Analgesic activity in Swiss albino mouse tetrad model at 30 mg/kg po by hot plate test in presence of 1 mg/kg cannabinoid agonist WIN-55212-2 relative to control; format: functional; summary of the method: as §2
[13] = system: Mus musculus; assay: Analgesic activity in Swiss albino mouse tetrad model at 3 mg/kg po by hot plate test in presence of 1 mg/kg cannabinoid agonist WIN-55212-2 relative to control; format: functional; summary of the method: as §2
[14] = system: Mus musculus; assay: Effect on catalepsy in Swiss albino mouse tetrad model assessed as immobility for 5 mins at 30 mg/kg po after 30 mins by ring test in presence of 1 mg/kg cannabinoid agonist WIN-55212-2 relative to control; format: functional; summary of the method: as §2
[15] = system: Mus musculus; assay: Effect on catalepsy in Swiss albino mouse tetrad model assessed as immobility for 5 mins at 3 mg/kg po after 30 mins by ring test in presence of 1 mg/kg cannabinoid agonist WIN-55212-2 relative to control; format: functional; summary of the method: as §2
[16] = system: Mus musculus; assay: Analgesic activity in Swiss albino mouse tetrad model at 10 mg/kg po by hot plate test in presence of 1 mg/kg cannabinoid agonist WIN-55212-2 relative to control; format: functional; summary of the method: as §2
[17] = system: Mus musculus; assay: Effect on locomotor activity in Swiss albino mouse tetrad model assessed as number of squares crossed in 5 mins at 10 mg/kg po after 35 mins in presence of 1 mg/kg cannabinoid agonist WIN-55212-2 relative to control; format: functional; summary of the method: as §2
[18] = Drug concentration in fasted Zucker fa/fa rat plasma at 30 mg/kg, po after 3 hrs; format: ADME, organism-based; design: dose 30 mg/kg, route oral; summary of the method: as §3
[19] = system: Mus musculus; assay: Effect on change in body temperature in Swiss albino mouse tetrad model at 3 mg/kg po in presence of 1 mg/kg cannabinoid agonist WIN-55212-2 relative to control; format: functional; summary of the method: as §2
[20] = Drug concentration in fasted Zucker fa/fa rat brain at 30 mg/kg, po after 3 hrs; format: ADME, organism-based; design: dose 30 mg/kg, route oral; details: read-out: Drug uptake; summary of the method: as §3
[21] = system: Mus musculus; assay: Analgesic activity in Swiss albino mouse tetrad model at 1 mg/kg po by hot plate test in presence of 1 mg/kg cannabinoid agonist WIN-55212-2 relative to control; format: functional; summary of the method: as §2
[22] = AUC (0 to infinity) in fasted Zucker fa/fa rat at 30 mg/kg, po; format: ADME, organism-based; design: time infinity, dose 30 mg/kg, route oral; details: plasma; summary of the method: as §4
[23] = Cmax in fasted Zucker fa/fa rat at 30 mg/kg, po; format: ADME, organism-based; design: dose 30 mg/kg, route oral; details: in vivo; summary of the method: as §4
[24] = Half life in fasted Zucker fa/fa rat at 30 mg/kg, po; format: ADME, organism-based; design: dose 30 mg/kg, route oral; details: in vivo; summary of the method: as §4
[25] = system: Mus musculus; assay: Effect on change in body temperature in Swiss albino mouse tetrad model at 10 mg/kg po in presence of 1 mg/kg cannabinoid agonist WIN-55212-2 relative to control; format: functional; summary of the method: as §2
[26] = system: Mus musculus; assay: Effect on change in body temperature in Swiss albino mouse tetrad model at 1 mg/kg po in presence of 1 mg/kg cannabinoid agonist WIN-55212-2 relative to control; format: functional; summary of the method: as §2
[27] = system: Mus musculus; assay: Effect on locomotor activity in Swiss albino mouse tetrad model assessed as number of squares crossed in 5 mins at 3 mg/kg po after 35 mins in presence of 1 mg/kg cannabinoid agonist WIN-55212-2 relative to control; format: functional; summary of the method: as §2
[28] = system: Mus musculus; assay: Effect on catalepsy in Swiss albino mouse tetrad model assessed as immobility for 5 mins at 10 mg/kg po after 30 mins by ring test in presence of 1 mg/kg cannabinoid agonist WIN-55212-2 relative to control; format: functional; summary of the method: as §2

SMILES: O=C(NN1CCOCC1)C1=NN(c2ccc(Cl)cc2Cl)C(c2ccc(Cl)cc2)C1 (configuration not stated)
- Inhibition [1]: 34.2%

SMILES: O=C(NN1CCOCC1)C1=NN(c2ccc(Cl)cc2)C(c2ccc(Cl)cc2)C1 (configuration not stated)
- inhibition in vivo at 10 mg/kg [1]: 8.1%

SMILES: O=C(NN1CCOCC1)C1=NN(c2ccc(Cl)cc2)C(c2ccccc2)C1 (configuration not stated)
- inhibition in vivo at 10 mg/kg [1]: 5.6%

SMILES: CCCCCc1ccc(C2CC(C(=O)NN3CCOCC3)=NN2c2ccc(Cl)cc2Cl)cc1 (configuration not stated)
- inhibition in vivo at 10 mg/kg [1]: 13.1%

SMILES: COc1ccc(C2CC(C(=O)NN3CCOCC3)=NN2c2ccc(Cl)cc2Cl)cc1 (configuration not stated)
- inhibition in vivo at 10 mg/kg [1]: 9.4%

SMILES: O=C(NN1CCOCC1)C1=NN(c2ccc(Cl)cc2Cl)C(c2cccnc2)C1 (configuration not stated)
- inhibition in vivo at 10 mg/kg [1]: 4%

SMILES: CS(=O)(=O)O.O=C(NN1CCOCC1)C1=NN(c2ccc(Cl)cc2Cl)C(c2ccc(Cl)cc2)C1 (configuration not stated)
- Inhibition [1]: 19.2%

SMILES: Cl.O=C(NN1CCOCC1)C1=NN(c2ccc(Cl)cc2Cl)C(c2ccc(Cl)cc2)C1 (racemic; form 1)
- Inhibition ([1]; 10 mg/kg): 34.5%

- Ki [2]: 21.7 µM
- Ki [3]: 0.334 µM
SMILES: O=C(NN1CCOCC1)C1=NN(c2ccc(Cl)cc2Cl)C(c2ccc(Cl)cc2)C1.O=S(=O)(O)O (racemic; form 2)
- Inhibition ([1]; 10 mg/kg): 36.4%

SMILES: O=C(NN1CCOCC1)C1=NN(c2ccc(Cl)cc2Cl)C(c2ccc(Cl)cc2)C1 (racemic; form 2)
- Activity [4]: Active
- Activity [5]: Active

SMILES: Cl.O=C(NN1CCOCC1)C1=NN(c2ccc(Cl)cc2Cl)C(c2ccc(Cl)cc2)C1 (single isomer, unassigned; 27)
- Inhibition ([1]; 10 mg/kg): 30.1%

- Ki [2]: 26.4 µM
- Ki [3]: 0.475 µM
SMILES: O=C(NN1CCOCC1)C1=NN(c2ccc(Cl)cc2Cl)C(c2ccc(Cl)cc2)C1.O=S(=O)(O)O (single isomer, unassigned; 28)
- Inhibition ([1]; 10 mg/kg): 15.4%

- concentration at 3 h [8]: 6310 ng/g
- Tmax [9]: 3.7 h
- concentration at 3 h [18]: 1400 ng/mL
- concentration at 3 h [20]: 4860 ng/g
- AUC(0-inf) [22]: 10000 ng·h/mL
- Ki [2]: 24.5 µM
- Cmax [23]: 510 ng/mL
- half-life [24]: 17.6 h
- Ki [3]: 0.15 µM
SMILES: O=C(NN1CCOCC1)C1=NN(c2ccc(Cl)cc2Cl)C(c2ccc(Cl)cc2)C1.O=S(=O)(O)O (single isomer, unassigned; 30)
- Activity [6]: 0.4
- Activity [7]: 85.2%
- Inhibition ([1]; 10 mg/kg): 58.6%
- Activity [10]: 25
- Activity [11]: 0.15 °C
- MPE [12]: 11.5%
- MPE [13]: 12%
- Activity [14]: 18.23%
- Activity [15]: 33.75%
- MPE [16]: -0.15%
- Activity [17]: 13.25
- Activity [19]: -2.1 °C
- MPE [21]: 24%
- Activity [25]: -0.15 °C
- Activity [26]: -4.24 °C
- Activity [27]: 3
- Activity [28]: 14.2%

SMILES: O=C(NN1CCOCC1)C1=NN(c2ccc(Cl)cc2Cl)C(c2ccc(Cl)cc2)C1 (single isomer, unassigned; 30)
- Activity [4]: Active
- Activity [5]: Active

SMILES: O=C(NN1CCOCC1)C1=NN(c2ccc(Cl)cc2Cl)C(c2ccc(Cl)cc2)C1.O=S(=O)(O)c1ccccc1 (single isomer, unassigned; 33)
- Inhibition [1]: 17.1%

SMILES: Cl.O=C(NN1CCOCC1)C1=NN(c2ccc(Cl)cc2Cl)C(c2ccc(Cl)cc2)C1 (stereo in doubt; 29)
- Inhibition ([1]; 10 mg/kg): 42.2%

- concentration at 3 h [8]: 4250 ng/g
- Tmax [9]: 2.6 h
- concentration at 3 h [18]: 400 ng/mL
- concentration at 3 h [20]: 450 ng/g
- AUC(0-inf) [22]: 41200 ng·h/mL
- Cmax [23]: 1920 ng/mL
- half-life [24]: 26.6 h
SMILES: Cc1c(C(=O)NN2CCCCC2)nn(-c2ccc(Cl)cc2Cl)c1-c1ccc(Cl)cc1 [RIMONABANT]
- inhibition in vivo at 10 mg/kg [1]: 36.7%
- Activity [4]: Active
- Activity [5]: Active
